# Screens (PubChem BioAssay)
# Hits are enriched below; roughly 2.9% of the tested compounds scored in any of these assays.
# PglD DTNB: inhibitors of Campylobacter jejuni PglD acetyltransferase; purified PglD enzyme, DTNB colorimetric CoA detection; inhibition, % at 12.5 µM; 0.098% of 360,000 active; in the data active = inhibition above about 16%, passing the limit was not always enough; inconclusive = no clear call, values can overlap the other calls
# FGF22 binding: shifts melting point of recombinant human FGF22; recombinant FGF22 thermal shift, SYPRO orange fluorescence; percent of sucrose octasulfate shift, DMSO zero; activity (Tm shift, normalised), % at 9.99 µM; 1.5% of 340,000 active; AID 651658;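 active = mean Tm shift, scaled 0 neutral to 100 positive control, at about 1.3% or above, every replicate too, limit read from the data; inconclusive = no clear call, values can overlap the other calls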
# Target sequence (Q9HCT0 whole entry, looked up): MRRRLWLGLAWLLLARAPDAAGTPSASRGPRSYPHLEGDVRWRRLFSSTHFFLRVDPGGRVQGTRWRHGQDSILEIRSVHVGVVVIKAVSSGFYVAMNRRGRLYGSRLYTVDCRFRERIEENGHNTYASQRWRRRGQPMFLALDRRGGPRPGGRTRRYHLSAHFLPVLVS
# Vif imaging: HIV Vif inhibition; inhibition, % at 7.49 µM; HEK293T cells, Vif self-association by quenched fluorescence, imaging, 24 h; 0.35% of 340,000 active; in the data active = inhibition above about 50%, passing the limit was not always enough; inconclusive = no clear call, values can overlap the other calls; inactive = below about 31%
# Cneo AK release: Cryptococcus neoformans lysis via adenylate kinase release | C. neoformans lysis, adenylate kinase release luminescence, 4 h; normalised: neutral wells 0, clomiphene wells 100 | lysis activity, % at 15 µM | 0.2% of 360,000 active | AID 651654;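 active = mean lysis activity across replicates of at least 80%, whatever share of replicates individually reach that level; inactive = mean lysis activity below 80%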
#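 Test system: log-phase Cryptococcus neoformans yeast cells. Input: 5 × 10^6 yeast cells/mL. Medium: fresh YPD growth medium. Doses: single dose. Incubation: static 4 h at 37 °C with compound, 1 h detection. Measured by: luminescent adenylate kinase detection reagent. Read-out: signal increase indicating cell lysis. Benchmarks: Clomiphene.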
# PGC1a acetyl inh: modulators of PGC1a acetylation | U2OS PGC1a acetylation, AlphaScreen anti-acetyl-lysine; with virally co-expressed GCN5 acetyltransferase | inhibition, % at 15.6 µM | 0.17% of 350,000 active | AID 651687;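 active = every replicate shows inhibition of at least 40%; inconclusive = mean inhibition at least 40% but some replicate below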;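 also: 0% = neutral control wells and 100% = positive control wells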
# Ecoli rRNA inh: inhibitors of bacterial rRNA selective over humanized ribosomes; AID 720706; E. coli WT GFP vs humanized-ribosome RFP mutants, fluorescence, 24 h; hits give low values; DMSO median 0, no signal -100; GFP signal change (wild-type ribosome), % (test concentration not listed); 1.6% of 350,000 active;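 active = significant combined selectivity score with lowered wild-type GFP, culture density cut under 30%, mutant RFP and density less affected; inactive = any of these conditions unmet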
# Starred values were filed as active, the others as inactive; i = inactive; ? = inconclusive; . = not tested or not shown.
SMILES,PglD DTNB,FGF22 binding,Vif imaging,Cneo AK release,PGC1a acetyl inh,Ecoli rRNA inh
Nc1ccccc1-c1ccccc1N,.,44.1*,9.3,.,.,10.0
COc1cccc(S(=O)(=O)N2C[C@@H](O)COC[C@H]3O[C@@H](CC(=O)Nc4ccccc4)CC[C@@H]32)c1,0.2,-0.2,.,-1.9,-3.9,-4.4
CN(c1ccccc1)S(=O)(=O)c1cccc(C(=O)OCC(=O)NCc2ccco2)c1,1.0,0.0,-3.5,-0.8,1.9,-24.1*
CCCNC(=O)N1[C@@H](CO)[C@@H](c2ccccc2)[C@@H]1CNC(C)=O,2.5,-0.1,.,0.7,3.2,-5.3
O=C(COC(=O)CSc1ccc([N+](=O)[O-])cc1)NCC1CCCO1 (stereo not given),-0.1,0.1,.,0.4,.,4.0
O=C(Nc1cccc(F)c1)N1C[C@H]2[C@@H](c3ccccc31)[C@H](CO)N2C(=O)c1ccccn1,0.9,-0.3,.,-2.9,-1.0,0.9
CC(C)Oc1ccc(C(=O)Nc2ccc(C(F)(F)F)n(C)c2=O)cc1,-0.1,43.8*,2.9,-0.9,-19.4,-0.6
O=C(COn1nnc2ccc(C(F)(F)F)cc21)Nc1c(Cl)cccc1Cl,.,-0.1,-2.1,.,.,-25.2*
C[C@H]1CN([C@@H](C)CO)C(=O)Cc2cc(NC(=O)CCCCCC(=O)Nc3ccccc3N)ccc2O[C@H]1CN(C)Cc1ccc2c(c1)OCO2,-32.1,-0.1,.,93.5*,11.3,-3.4
CCOc1cc(C(=S)N2CCOCC2)ccc1OC,-1.3,.,66.3*,-4.1,12.1,.
Cc1csc2c(N3CCN(C(=S)Nc4ccc(F)cc4F)CC3)ncnc12,13.9,0.2,-27.0,-3.6,.,-26.5*
Cc1ccccc1CSCC(=O)NCCSc1ccccn1,.,44.0*,-9.4,.,.,-23.4
O=C(O)C(F)=C1c2ccccc2-c2ccccc21,0.8,0.2,-2.1,-1.1,3.3,-30.0*
COc1cc(OC)c(C2=NOC(C(=O)N3CCc4ccccc4C3)C2)cc1Cl (stereo not given),0.2,-0.1,-15.1,-1.1,5.5,-26.4*
O=C(C[C@@H]1CC[C@@H]2[C@H](COC[C@H](O)CN2C(=O)C2CCOCC2)O1)NCc1ccncc1,-2.9,0.0,.,-1.6,-0.5,5.6
COc1ccc(-c2cc(C(=O)N(C)Cc3nc4ccccc4c(=O)[nH]3)c3ccccc3n2)cc1OC,-2.5,44.4*,24.8,-0.4,2.3,-13.3
CCCCc1ccc(NC(=S)N2CCN(c3ncccn3)CC2)cc1,-0.6,43.0*,-8.8,-0.6,-13.1,-8.3
CCc1cccc(NC(=O)CN(c2ccc(C)cc2)S(=O)(=O)c2c(C)noc2C)c1,2.5,0.1,-1.6,-9.3,-1.8,-30.8*
O=C(C1CCCC1)N1CC2(C1)[C@H](c1ccccc1)[C@@H](CO)N2C(=O)NC1CCCC1,.,.,.,.,-15.8,-0.6
NC(=S)NN=C1CCSCC1,1.4,43.1*,12.0,0.8,-0.8,-1.0
O=C(N/N=C/c1cccnc1)c1ccc2c(c1)OCO2,-4.6,0.0,11.2,-7.1,.,8.8
COc1ccccc1S(=O)(=O)N[C@H]1CC[C@@H](CCn2cc(C3CCCC3)nn2)O[C@@H]1CO,.,.,.,.,.,-1.7
Nc1c(C(=O)NCCc2ccccc2)nnn1Cc1ccc(Br)cc1F,.,43.5*,4.5,.,.,7.2
CCN(CC)C1=CC(=[N+]2CCCC2)CC(C)(C)C1,-1.6,.,-7.0,3.3,.,.
C[C@@H]1CCCCO[C@@H](CN(C)C(=O)Nc2cccc3ccccc23)[C@@H](C)CN([C@H](C)CO)C(=O)c2cc(NS(=O)(=O)c3cn(C)cn3)ccc2O1,-4.0,-0.2,.,-18.4,3.0,3.0
SMILES,PglD DTNB,FGF22 binding,Vif imaging,Cneo AK release,PGC1a acetyl inh,Ecoli rRNA inh
Cn1ccsc1=NC(=O)c1ccc(Cl)cc1,.,0.1,-3.5,.,3.1,-27.1*
CC(=O)Nc1ccc2c(c1)C(=O)N(C)[C@H]1CC[C@H](CC(=O)N3CCc4ccccc4C3)O[C@H]1CO2,0.0,0.2,.,-1.5,4.4,1.0
CC(C)NC(=O)N(C)C[C@H]1Oc2ccc(NS(=O)(=O)c3cccs3)cc2C(=O)N([C@@H](C)CO)C[C@@H]1C,.,.,.,.,-1.9,6.4
CCOC(=O)c1c(NC(=O)CNCCO)sc(C)c1C,-0.5,.,.,-1.1,-13.3,.
CCN(CC)S(=O)(=O)c1cc(NC(=O)C(C)N2CCN(c3ccccn3)CC2)ccc1C (stereo not given),4.4,0.2,-11.2,-2.2,-9.9,-19.8*
NC(=O)Nc1ccc(C(=O)OCC(=O)c2c[nH]c3ccccc23)cc1,-3.1,44.0*,-23.8,0.8,0.2,-1.8
COc1ccc(/C=N/NC(=O)c2cccc([N+](=O)[O-])c2)cc1OC(=O)c1ccccc1,.,.,2.8,.,2.8,.
CCN(Cc1ccccc1)S(=O)(=O)c1ccc(C(=O)N(CCCN(C)C)c2nc3c(F)cccc3s2)cc1,7.2,.,-0.9,2.6,1.3,-48.5*
COc1ccc(/C=N/NC(=O)c2ccc(CSc3nncn3C)cc2)cc1OC,-2.1,-0.2,-1.1,-0.8,.,9.8
Cc1nn(-c2ccccc2)c(C)c1C(=O)OCC(=O)Nc1ccc(C(N)=O)cc1,-1.5,0.0,.,-3.5,-3.2,4.4
CO[C@@H]1CN(C)C(=O)c2cc(NC(=O)C3CC3)ccc2OC[C@@H](C)N(Cc2ccc(F)cc2)C[C@H]1C,-0.9,-0.1,.,0.2,.,-0.3
CC(C)OC(=O)N(C)C[C@H]1OCc2ccccc2-c2c(n(C)c3ccccc23)C(=O)N([C@H](C)CO)C[C@@H]1C,0.3,0.0,.,1.6,6.2,-2.7
CSc1ncnc2c1ncn2CCCNCc1ccccc1,.,-0.2,-1.0,.,13.8,11.4
Cc1c(C(=O)/C=C/N(C)C)nnn1-c1ccc(Cl)cc1Cl,.,0.1,0.8,.,10.5,-7.7
O=C(COc1ccccc1)Nc1ccc(NC(=O)c2ccco2)cc1,.,44.3*,15.4,.,-46.5,0.0
CCC1CCCCN1C(=O)CCc1nnc(C2CCCCC2)o1 (stereo not given),-1.5,43.0*,-6.0,1.1,-3.3,9.3
O=C(C[C@@H]1CC[C@H](NC(=O)C2CCOCC2)[C@@H](CO)O1)NCc1ccncc1,.,.,.,.,8.1,3.9
COc1cc(/C=C/C(=O)c2ccc([N+](=O)[O-])o2)ccc1O,1.6,0.0,i,-4.4,.,-23.6*
